In publication PMC4416029 (Behavioural Pharmacology, 2015):

Columns and labels:
[1] = tested on: Line 1 (L1) tau transgenic mice; assay: Problem-solving task in the water maze; type: in vivo, mouse
Procedure, shortened: (§1)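 Mice aged 5 months (L1 and WT) received 15 or 45 mg/kg by oral gavage for 5 weeks (Monday–Friday), with dosing continued during testing 1 h before the first trial. Cued training lasted 4 days at 4 trials/day in a 1.5 m pool with water at 21±1°C, curtains drawn and a flagged platform moved daily among 20 sites. Each trial allowed 60 s, with a 2 s stay and a 10-min intertrial interval. Path length and swim speed were video-tracked.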

[2] = tested on: wild-type (WT) control mice; assay: Visible platform task in the water maze, WT mice; type: in vivo, mouse
Procedure, shortened: as §1

[3] = Body weight over 8 weeks of oral treatment, L1 and WT mice; type: in vivo, mouse; settings: over 8 weeks of oral administration; identical in WT and L1 cohorts; drug exposure did not differ from vehicle
[4] = target: aggregated tau in Line 1 (Homo sapiens, UniProt P10636); assay: Immunohistochemical counts of tau-reactive neurons; type: in vivo, mouse; settings: L1 mice, 45 mg/kg oral, 19 days
Chain of aggregated tau in Line 1 (P10636 613-707): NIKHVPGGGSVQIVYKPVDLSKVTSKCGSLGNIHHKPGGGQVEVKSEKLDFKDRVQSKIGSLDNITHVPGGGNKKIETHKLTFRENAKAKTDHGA
Procedure, shortened: (§2)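 Separate histology cohorts were killed by Euthatal overdose 1 h after the last dose. Brains were removed, paraformaldehyde-fixed and paraffin-embedded. Sixteen 3-μm sections per brain were stained together with WT, L1 and L66 controls, using mAb 7/51 (hybridoma supernatant 1:300) with HRP anti-mouse detection and haematoxylin counterstain. Tau-reactive neurons were counted by region, expressed as ln(count+1) and as percentage reduction versus zero dose.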

[5] = target: aggregated tau in L66 (Homo sapiens, UniProt P10636, G652D/P618S); assay: Immunohistochemical counts of tau-reactive neurons; type: in vivo, mouse; settings: L66 heterozygous, 8–9 months, MTC 45 mg/kg (35.1 mg MT/kg), 3 weeks
Chain of aggregated tau in L66 (P10636 1-441 isoform P10636-8 P301S/G335D): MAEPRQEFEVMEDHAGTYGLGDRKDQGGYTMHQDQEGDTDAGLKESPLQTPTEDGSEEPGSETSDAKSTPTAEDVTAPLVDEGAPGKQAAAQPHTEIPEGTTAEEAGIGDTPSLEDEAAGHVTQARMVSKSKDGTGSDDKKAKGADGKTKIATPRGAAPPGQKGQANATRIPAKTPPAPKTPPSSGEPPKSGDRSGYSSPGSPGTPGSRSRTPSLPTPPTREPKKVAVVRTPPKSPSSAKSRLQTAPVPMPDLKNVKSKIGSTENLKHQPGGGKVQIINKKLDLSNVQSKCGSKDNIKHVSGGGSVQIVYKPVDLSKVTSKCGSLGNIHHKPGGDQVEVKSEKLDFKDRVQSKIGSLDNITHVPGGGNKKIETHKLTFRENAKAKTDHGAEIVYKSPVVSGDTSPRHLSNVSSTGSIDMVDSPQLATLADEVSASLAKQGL
Procedure, shortened: as §2

[6] = tested on: Line 66 (L66) tau transgenic mice; assay: RotaRod motor performance and motor learning, L66 mice; type: in vivo, mouse
Procedure, shortened: (§3)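 On a four-lane rat RotaRod, pretreatment trials in week 1 were used for cohort matching. Mice then received 2 weeks of daily oral dosing (Monday–Sunday, 08.00–10.00 h): L66 at 5, 15 or 45 mg/kg, WT at 45 mg/kg only. Post-treatment training in week 4 continued dosing 1 h before the first trial. Time to fall was recorded over 12 trials. Learning was scored as trial 12 minus trial 1, and memory as pretreatment versus post-treatment trial 1.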

[7] = tested on: wild-type (WT) control mice; assay: RotaRod motor performance, WT mice; type: in vivo, mouse; settings: 45 mg/kg oral
Procedure, shortened: as §3

[8] = Measurement of methylthioninium levels in the brain of L66 mice; type: in vivo, mouse
[9] = Body weight during 19-day treatment, L66 and WT mice; type: in vivo, mouse; settings: 5–45 mg/kg oral, 19 days, LMTX in this case LMTB
[10] = tested on: L1 mice; assay: Behavioural reactions observed on treatment, L1 histology cohorts; type: in vivo, mouse; settings: 75 mg/kg oral, transient
[11] = tested on: Alzheimer's disease patients; settings: AD of mild or moderate severity, 24 weeks; ref Wischik et al., 2015; cited from earlier work
[12] = tested on: mitochondrial β-oxidation; settings: ref Visarius et al., 1997; cited from earlier work

With “3,7-bis(dimethylamino)phenothiazin-5-ylium chloride [MTC]” the “effect on swim speed” value ([1]; L1 and WT mice, 15 and 45 mg/kg oral, visible platform task) was “did not alter the velocity”, the “effect on mean number of trials to criterion (three spatial problems)” value ([1]; L1 mice, 15 mg/kg oral) was “longer training required to meet criterion” and the “effect on mean number of trials to criterion (three spatial problems)” value ([1]; L1 mice, 45 mg/kg oral) was “impairment was reversed”. For the same substance, the “effect on path length to visible platform” value (“effect on path length” for short) ([1]; L1 mice, 15 and 45 mg/kg oral, 4 days cued training) was “No drug effect”, the “dose required to produce benefit in spatial problem-solving water maze task” value ([1]; L1 mice, oral, 8 weeks, dose as weight of compound) was 45 mg/kg and the “effect on path length” value ([2]; 15 mg/kg oral) was “improvement”. For the same substance, the “effect on path length” value ([2]; 45 mg/kg oral) was “did not differ from controls”, the weight loss [3] was 15–20% and the “reduction in tau-reactive neurons, subiculum” value [4] was 83%. The “percentage reduction in counts compared with zero dose, mean over region” value [5] was 44%, the “effect on post-treatment RotaRod performance vs vehicle” value (from here on “effect … vs vehicle”) ([6]; 5 mg/kg oral) was “significant benefit” and the “effect … vs vehicle” value ([6]; 15 mg/kg oral) was “significant benefit”. For the same substance, the “effect on motor learning (difference between trial 1 and trial 12)” value ([6]; all doses (5, 15, 45 mg/kg)) was “full recovery of motor learning”, the “lowest effective dose, correction of motor learning on RotaRod” value ([6]; oral, 19 days (5 mg/kg of compound)) was 4 mg MT/kg and the “effect … vs vehicle” value [7] was “did not affect the performance”. For the same substance, the “brain MT concentration with evidence of plateauing of RotaRod performance” value ([8]; 5 or 15 mg/kg, LMTX in this case LMTB) was 0.6 mmol/L, the “mean brain concentration of total MT” value ([8]; lowest effective dose (4 mg MT/kg), oral) was 150 ± 10 nM and the “effect on body weight compared with vehicle controls” value [9] was “dose-dependent weight loss”. The behavioural reactions [10] was “hunched posture, low activity, piloerection”, the “minimum effective dose at clinical and molecular imaging endpoints” value [11] was 138 mg MT/day and the “concentration for enhancement of mitochondrial β-oxidation” value [12] was 0.3 µmol/L.
